Activity calls are given as the source filed them. Where a SMILES comes first, the peptide text is derived from it. [ ]: non-standard residue; d: D form. The star is where a group is joined. X1 = Cc1cc(O)cc(C)c1C[C@H](C)C(=O)*; Orn = NCCC[C@H](N)C(=O)O
Assays:
[1] = Toxicity in mouse HN9.10 cells expressing human KOR assessed as cell viability at 1 mM after 24 hrs by XTT assay; format: cell-based; conditions: read-out: Activity
Mu-type opioid receptor = Mu-type opioid receptor (Homo sapiens, UniProt P35372); test: Displacement of [3H]diprenorphine from human MOR expressed in mouse NG108-15 cell membranes incubated for 2 hrs by liquid scintillation counting based radioligand competition assay
Mu-type opioid receptor, sequence (P35372 whole entry): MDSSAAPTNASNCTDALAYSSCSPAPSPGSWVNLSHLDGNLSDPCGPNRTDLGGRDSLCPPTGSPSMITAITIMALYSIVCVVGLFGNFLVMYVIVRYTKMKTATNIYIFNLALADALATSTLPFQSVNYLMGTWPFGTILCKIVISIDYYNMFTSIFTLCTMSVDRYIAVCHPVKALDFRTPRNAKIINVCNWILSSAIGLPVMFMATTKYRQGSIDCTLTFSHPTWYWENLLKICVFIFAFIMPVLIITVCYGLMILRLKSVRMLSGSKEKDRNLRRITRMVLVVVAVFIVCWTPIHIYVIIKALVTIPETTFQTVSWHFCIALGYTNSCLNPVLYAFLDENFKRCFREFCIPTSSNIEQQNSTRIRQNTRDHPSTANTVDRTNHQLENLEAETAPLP

[2] = Half life in rat plasma by RP-HPLC analysis; format: ADME, cell-free
Procedure, shortened: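 Stock at 50 mg/mL diluted 5-fold into heparinized rat plasma at 37 °C. Aliquots taken at 1, 2, 4, 6, 12 and 24 h were quenched with EtOH (ACN for one analogue) and centrifuged.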

[3] = molecular target: Delta-type opioid receptor (Homo sapiens, UniProt P41143); test: Displacement of [3H]deltorphin-II from human DOR expressed in CHO cell membranes incubated for 2 hrs by liquid scintillation counting based radioligand competition assay
Delta-type opioid receptor, sequence (P41143 whole entry): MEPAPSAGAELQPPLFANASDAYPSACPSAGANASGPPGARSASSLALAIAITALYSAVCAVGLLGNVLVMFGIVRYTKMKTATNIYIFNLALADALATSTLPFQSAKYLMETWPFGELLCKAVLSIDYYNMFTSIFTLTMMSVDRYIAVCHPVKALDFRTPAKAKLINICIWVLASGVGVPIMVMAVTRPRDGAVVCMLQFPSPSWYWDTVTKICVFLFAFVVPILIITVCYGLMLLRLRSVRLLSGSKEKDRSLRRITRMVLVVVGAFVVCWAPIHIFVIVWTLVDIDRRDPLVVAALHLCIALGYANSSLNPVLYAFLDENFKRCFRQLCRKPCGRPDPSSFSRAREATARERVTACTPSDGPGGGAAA
Procedure, shortened: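 Crude membranes from transfected cells, 50 µg protein, in 50 mM Tris-HCl pH 7.4 with bacitracin 50 µg/mL, captopril 10 µM, PMSF 100 µM and BSA 5 mg/mL. Ten concentrations (10−4–10−13 M) were run against 500 pM [3H]deltorphin II for 2 h at rt with shaking. Nonspecific binding was taken with 10 µM naloxone. Filtered on PEI-soaked GF/B, washed in cold saline, scintillation counted.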

Mus musculus [4] = test: Inhibition of KOR selective agonist FE200665-induced antinociceptive activity in ICR mouse assessed as effect on tail withdrawal latency at 10 ug, it dosed 15 mins before FE200665 dosing and measured up to 24 hrs by tail flick test; format: functional, organism-based; conditions: dose 10.0 µg, time hrs <=24
Procedure, shortened: (§1)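 Adult male ICR mice given vehicle (MPH2O) or compound by lumbar puncture, 10 µg in 5 µL, n = 6/treatment, at t = −15 min. At t = 0 they received FE200665, 10 µg in 5 µL by lumbar puncture. Tail flick from 52 °C water retested up to 9 times over 24 h, 10.0 s cutoff. % antinociception = 100×(test−baseline)/(cutoff−baseline). Nonparametric two-way ANOVA with Bonferroni post hoc.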

Mus musculus [5] = species on record: Mus musculus; test: Antinociceptive activity in ICR mouse assessed as elevation in tail withdrawal latency at 1 ug, it measured after 30 mins by tail flick test; format: functional, organism-based; conditions: dose 1.0 µg
Mus musculus [6] = species on record: Mus musculus; test: Antinociceptive activity in ICR mouse assessed as elevation in tail withdrawal latency at 10 ug, it measured after 30 mins by tail flick test; format: functional, organism-based; conditions: dose 10.0 µg
Mus musculus [7] = species on record: Mus musculus; test: Antinociceptive activity in ICR mouse assessed as elevation in tail withdrawal latency at 0.1 ug, it measured after 30 mins by tail flick test; format: functional, organism-based; conditions: dose 0.1 µg
Mus musculus [8] = test: Inhibition of KOR selective agonist FE200665-induced antinociceptive activity in ICR mouse assessed as effect on tail withdrawal latency at 10 ug, it dosed 15 mins before FE200665 dosing and measured at 24 hrs by tail flick test; format: functional, organism-based; conditions: dose 10.0 µg; procedure, shortened: as §1
[9] = molecular target: T1, Kappa-type opioid receptor (Homo sapiens, UniProt P41145); test: Agonist activity at human KOR expressed in CHO cell membranes at 10 uM incubated for 1 hr by liquid scintillation counting based [35S]GTP-gamma-S assay; conditions: Cell membrane
T1 sequence (P41145 whole entry): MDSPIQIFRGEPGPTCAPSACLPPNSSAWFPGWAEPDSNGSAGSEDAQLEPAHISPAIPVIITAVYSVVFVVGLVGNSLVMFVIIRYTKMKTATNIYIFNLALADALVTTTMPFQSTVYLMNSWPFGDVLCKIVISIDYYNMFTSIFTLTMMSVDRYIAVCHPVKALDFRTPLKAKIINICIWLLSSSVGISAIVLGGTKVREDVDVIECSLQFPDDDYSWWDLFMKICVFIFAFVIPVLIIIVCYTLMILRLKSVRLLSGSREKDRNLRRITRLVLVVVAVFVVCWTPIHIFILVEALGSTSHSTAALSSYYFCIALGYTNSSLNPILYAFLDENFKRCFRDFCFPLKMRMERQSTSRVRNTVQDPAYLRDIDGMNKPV
Procedure, shortened: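 Frozen KOR-CHO cell pellets are homogenized and spun at 20 000g. 15 µg of membrane protein is incubated with test compound or vehicle and 0.1 nM [35S]GTPγS in 50 mM Tris-HCl pH 7.4 with 100 mM NaCl, 5 mM MgCl2, 1 mM EDTA and 40 µM GDP, for 1 h at 30 °C. Filtration and scintillation counting follow, and the result is expressed as % of U50,488 stimulation.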

Cavia porcellus = species on record: Cavia porcellus; test: Agonist activity at OPRK in isolated Hartley guinea pig ileum/longitudinal muscle with myenteric plexus assessed as inhibition of electrically stimulated muscle contraction at 1 uM relative to control; format: tissue-based
Procedure, shortened: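 Male Hartley guinea pig LMMP strips under 1 g tension in oxygenated Krebs bicarbonate buffer, 37 °C, field-stimulated at 0.1 Hz, 0.4 ms, supramaximal voltage. Compound tested at 1 µM. Activity given as percent of agonist response relative to the mean signal over the 3 min before drug. Tissue integrity checked first with a PL-017 dose-response curve.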

[10] = molecular target: T1, Kappa-type opioid receptor; test: Antagonist activity at human KOR expressed in CHO cell membranes assessed as reduction in U50,488 induced response incubated for 1 hr by liquid scintillation counting based [35S]GTP-gamma-S assay relative to naloxone; conditions: Cell membrane
Procedure, shortened: (§2)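 The assay uses KOR-CHO membranes (15 µg protein) with 0.1 nM [35S]GTPγS and 40 µM GDP, for 1 h at 30 °C, in the presence of 100 nM U50,488 as agonist. Bound label is counted after filtration. Data are normalized to 100 nM U50,488 (100%) and fit to a three-parameter inhibition curve. Imax is given relative to naloxone.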

[11] = molecular target: T1, Kappa-type opioid receptor; test: Antagonist activity at human KOR expressed in CHO cell membranes assessed as reduction in U50,488 induced response incubated for 1 hr by liquid scintillation counting based [35S]GTP-gamma-S assay; parameters: species or system Cell membrane
[12] = molecular target: T1, Kappa-type opioid receptor; test: Antagonist activity at human KOR expressed in CHO cell membranes assessed as reduction in U50,488 induced response at 10 uM incubated for 1 hr by liquid scintillation counting based [35S]GTP-gamma-S assay relative to naloxone; conditions: Cell membrane; procedure, shortened: as §2
Mus musculus [13] = test: Inhibition of KOR selective agonist FE200665-induced antinociceptive activity in ICR mouse assessed as effect on tail withdrawal latency at 10 ug, it dosed 15 mins before FE200665 dosing and measured after 45 mins by tail flick test; format: functional, organism-based; conditions: dose 10.0 µg, time 60.0 min; procedure, shortened: as §1
Mus musculus [14] = test: Inhibition of KOR selective agonist FE200665-induced antinociceptive activity in ICR mouse assessed as effect on tail withdrawal latency at 10 ug, it dosed 15 mins before FE200665 dosing and measured up to 45 mins by tail flick test; format: functional, organism-based; conditions: dose 10.0 µg, time min <=45; procedure, shortened: as §1
Mus musculus [15] = test: Inhibition of KOR selective agonist FE200665-induced antinociceptive activity in ICR mouse assessed as effect on tail withdrawal latency at 10 ug, it dosed 15 mins before FE200665 dosing and measured at 15 mins by tail flick test; format: functional, organism-based; conditions: dose 10.0 µg, time 30.0 min; procedure, shortened: as §1

CC[C@H](C)[C@H](NC(=O)[C@H](CCCN=C(N)N)NC(=O)[C@H](CCCN=C(N)N)NC(=O)[C@H](CC(C)C)NC(=O)[C@H](Cc1ccccc1)NC(=O)CNC(=O)CNC(=O)[C@@H](N)Cc1ccc(O)cc1)C(=O)N[C@@H](CCCN=C(N)N)C(=O)N1CCC[C@H]1C(=O)N[C@@H](CCCCN)C(N)=O
viability at 24 h, 1000 µM [1]: 100%

CC(=O)N[C@@H](Cc1ccc(O)cc1)C(=O)NCC(=O)NCC(=O)N[C@@H](Cc1ccccc1)C(=O)N[C@@H](CC(C)C)C(=O)N[C@@H](CCCNC(=N)N)C(=O)N[C@H](C)C(=O)N[C@@H](CCCNC(=N)N)C(=O)N1CCC[C@@H]1C(=O)N[C@@H](CCCCN)C(N)=O (Ac-YGGFLR[dA]R[dP]K-NH2)
Ki (Mu-type opioid receptor; ng108-15): Not Active
half-life [2]: 350 h

CC(=O)N[C@@H](Cc1ccc(O)cc1)C(=O)NCC(=O)N1CCC[C@H]1C(=O)N[C@@H](Cc1ccccc1)C(=O)N[C@@H](CC(C)C)C(=O)N[C@@H](CCCNC(=N)N)C(=O)N[C@H](C)C(=O)N[C@@H](CCCNC(=N)N)C(=O)N1CCC[C@H]1C(=O)N[C@@H](CCCCN)C(N)=O (Ac-YGPFLR[dA]RPK-NH2)
Ki (Mu-type opioid receptor; ng108-15): Not Active

CC(=O)N[C@@H](Cc1ccc(O)cc1)C(=O)NCC(=O)N1CCC[C@H]1C(=O)N[C@@H](Cc1ccccc1)C(=O)N[C@@H](CC(C)C)C(=O)N[C@@H](CCCNC(=N)N)C(=O)N[C@H](C)C(=O)N[C@@H](CCCNC(=N)N)C(=O)N1CCC[C@@H]1C(=O)N[C@@H](CCCCN)C(N)=O (Ac-YGPFLR[dA]R[dP]K-NH2)
Ki (Mu-type opioid receptor; ng108-15): Not Active

CC(=O)N[C@@H](Cc1ccc(O)cc1)C(=O)NCC(=O)N1CCC[C@H]1C(=O)N[C@@H](Cc1ccccc1)C(=O)N[C@@H](CC(C)C)C(=O)N[C@@H](CCCN)C(=O)N[C@H](C)C(=O)N[C@@H](CCCNC(=N)N)C(=O)N1CCC[C@H]1C(=O)N[C@@H](CCCCN)C(N)=O (Ac-YGPFL[Orn][dA]RPK-NH2)
Ki (Mu-type opioid receptor; ng108-15): Not Active
Ki [3]: > 10 µM

CC[C@H](C)[C@H](NC(=O)[C@H](CCCNC(=N)N)NC(=O)[C@H](CC(C)C)NC(=O)[C@H](Cc1ccccc1)NC(=O)CNC(=O)CNC(=O)[C@@H](C)Cc1c(C)cc(O)cc1C)C(=O)N[C@@H](CCCNC(=N)N)C(N)=O (X1-GGFLRIR-NH2)
Activity (Mus musculus [4]): Active
Activity (Mus musculus [5]): inactive
Activity (Mus musculus [6]): inactive
Activity (Mus musculus [7]): inactive
Activity (Mus musculus [8]): inactive

CC[C@H](C)[C@H](NC(=O)[C@H](CCCNC(=N)N)NC(=O)[C@H](CC(C)C)NC(=O)[C@H](Cc1ccccc1)NC(=O)CNC(=O)CNC(=O)[C@@H](C)Cc1c(C)cc(O)cc1C)C(=O)N[C@@H](CCCNC(=N)N)C(=O)N1CCC[C@H]1C(=O)N[C@@H](CCCCN)C(N)=O (X1-GGFLRIRPK-NH2)
viability at 24 h, 1000 µM [1]: 100%
Activity [9]: inactive
inhibition (Cavia porcellus): 0%

CC[C@H](C)[C@H](NC(=O)[C@H](CCCNC(=N)N)NC(=O)[C@H](CC(C)C)NC(=O)[C@H](Cc1ccccc1)NC(=O)CNC(=O)CNC(=O)[C@@H](C)Cc1c(C)cc(O)cc1C)C(=O)N[C@@H](CCCNC(=N)N)C(=O)N1CCC[C@H]1C(=O)N[C@@H](CCCCN)C(=O)O (X1-GGFLRIRPK-OH)
Activity [9]: inactive
inhibition (Cavia porcellus): 8.7%

Ac-YGGFLRIRPK-NH2
Activity [9]: inactive
inhibition (Cavia porcellus): 0%

Ac-YGPFLRIRPK-NH2
Ki (Mu-type opioid receptor; ng108-15): Not Active
Ki [3]: > 10 µM

H-YGGFLRIRPK-NH2
viability at 24 h, 1000 µM [1]: 100%
Imax [10]: inactive
Activity ([9]; filed as agonist): Active
IC50 [11]: Not Active

H-YGGFLRIRPK-OH
viability at 24 h, 1000 µM [1]: 100%
Imax [10]: inactive
Activity ([9]; filed as agonist): Active
IC50 [11]: Not Active

H-YGGFLRIRPKLK-OH
Imax [10]: inactive
Activity ([9]; filed as agonist): Active
IC50 [11]: Not Active

H-YGPFLRIR-NH2
Ki (Mu-type opioid receptor; ng108-15): Not Active
half-life [2]: 2.1 h
Imax [12]: 29%

H-YGPFLRIRPK-NH2
Activity (Mus musculus [5]): Active
Ki (Mu-type opioid receptor; read-out: Ki): > 10 µM
Activity (Mus musculus [13]): inactive
Activity (Mus musculus [6]): Active
Activity (Mus musculus [14]): Active
viability at 24 h, 1000 µM [1]: 100%
half-life [2]: 1.4 h
Activity (Mus musculus [15]): Active
Imax [12]: 38%
